From ChEMBL document CHEMBL4689842, “EUbOPEN Chemogenomics Library wave 1” (2021)

Test system: U2OS
Experiment: Multiplex assay against U2OS
Assay type: toxicity, cell-based
Details: human
Procedure, shortened: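 Live cells carried four stains from seeding: Hoechst33342, BioTracker Green Microtubule Cytoskeleton Dye, MitoTracker Red and Annexin V Alexa Fluor 680. They were imaged on a CQ1 microscope at 37°C and 5% CO2 after compound addition. Using CellPathfinder machine-learning gating, cells were split into Hoechst high-intensity objects or normal cells, normal cells into healthy, pyknosed or fragmented nuclei, and pyknosed cells into mitotic or apoptotic; tubulin, mitochondrial-mass and membrane-permeability phenotypes are per cents of healthy-nucleus cells.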

[1] = 12 h, 1 µM, compound concentration 1 uM, replicate 1
[2] = 12 h, 1 µM, compound concentration 1 uM, replicate 2
[3] = 12 h, 10 µM, compound concentration 10 uM, replicate 1
[4] = 12 h, 10 µM, compound concentration 10 uM, replicate 2
[5] = 24 h, 1 µM, compound concentration 1 uM, replicate 1
[6] = 24 h, 1 µM, compound concentration 1 uM, replicate 2
[7] = 24 h, 10 µM, compound concentration 10 uM, replicate 1
[8] = 24 h, 10 µM, compound concentration 10 uM, replicate 2
[9] = 48 h, 1 µM, compound concentration 1 uM, replicate 1
[10] = 48 h, 1 µM, compound concentration 1 uM, replicate 2
[11] = 48 h, 10 µM, compound concentration 10 uM, replicate 1
[12] = 48 h, 10 µM, compound concentration 10 uM, replicate 2

COc1cccc([C@@H](C)NCCCc2ccccc2Cl)c1.Cl [TECALCET HYDROCHLORIDE]
Population Apoptotic (%) [1]: 50% | Population Fragmented Nuclei (%) [1]: 22% | Population Healthy Nuclei (%) [1]: 72% | Population Hoechst High Intensity Objects (%) [1]: 32% | Population Membrane Permeable-Phenotype (%) [1]: 3% | Population Mitochondria Different-Phenotype (%) [1]: 34% | Population Mitotic Cells (%) [1]: 50% | Population Normal (%) [1]: 67% | Population Pyknosed Nuclei (%) [1]: 5% | Population Tubulin-Different-Phenotype (%) [1]: 30% | Total Cell Count [1]: 188 | Population Apoptotic (%) [2]: 16% | Population Fragmented Nuclei (%) [2]: 10% | Population Healthy Nuclei (%) [2]: 81% | Population Hoechst High Intensity Objects (%) [2]: 10% | Population Membrane Permeable-Phenotype (%) [2]: 6% | Population Mitochondria Different-Phenotype (%) [2]: 20% | Population Mitotic Cells (%) [2]: 83% | Population Normal (%) [2]: 89% | Population Pyknosed Nuclei (%) [2]: 8% | Population Tubulin-Different-Phenotype (%) [2]: 18% | Total Cell Count [2]: 70 | Population Apoptotic (%) [3]: 62% | Population Fragmented Nuclei (%) [3]: 11% | Population Healthy Nuclei (%) [3]: 64% | Population Hoechst High Intensity Objects (%) [3]: 8% | Population Membrane Permeable-Phenotype (%) [3]: 6% | Population Mitochondria Different-Phenotype (%) [3]: 86% | Population Mitotic Cells (%) [3]: 37% | Population Normal (%) [3]: 91% | Population Pyknosed Nuclei (%) [3]: 23% | Population Tubulin-Different-Phenotype (%) [3]: 90% | Total Cell Count [3]: 53 | Population Apoptotic (%) [4]: 41% | Population Fragmented Nuclei (%) [4]: 7% | Population Healthy Nuclei (%) [4]: 75% | Population Hoechst High Intensity Objects (%) [4]: 5% | Population Membrane Permeable-Phenotype (%) [4]: 18% | Population Mitochondria Different-Phenotype (%) [4]: 90% | Population Mitotic Cells (%) [4]: 58% | Population Normal (%) [4]: 94% | Population Pyknosed Nuclei (%) [4]: 17% | Population Tubulin-Different-Phenotype (%) [4]: 96% | Total Cell Count [4]: 83 | Population Apoptotic (%) [5]: 44% | Population Fragmented Nuclei (%) [5]: 22% | Population Healthy Nuclei (%) [5]: 57% | Population Hoechst High Intensity Objects (%) [5]: 26% | Population Membrane Permeable-Phenotype (%) [5]: 3% | Population Mitochondria Different-Phenotype (%) [5]: 30% | Population Mitotic Cells (%) [5]: 55% | Population Normal (%) [5]: 73% | Population Pyknosed Nuclei (%) [5]: 20% | Population Tubulin-Different-Phenotype (%) [5]: 19% | Total Cell Count [5]: 239 | Population Apoptotic (%) [6]: 77% | Population Fragmented Nuclei (%) [6]: 8% | Population Healthy Nuclei (%) [6]: 80% | Population Hoechst High Intensity Objects (%) [6]: 8% | Population Membrane Permeable-Phenotype (%) [6]: 6% | Population Mitochondria Different-Phenotype (%) [6]: 6% | Population Mitotic Cells (%) [6]: 22% | Population Normal (%) [6]: 91% | Population Pyknosed Nuclei (%) [6]: 10% | Population Tubulin-Different-Phenotype (%) [6]: 12% | Total Cell Count [6]: 95 | Population Apoptotic (%) [7]: 50% | Population Fragmented Nuclei (%) [7]: 12% | Population Healthy Nuclei (%) [7]: 63% | Population Hoechst High Intensity Objects (%) [7]: 12% | Population Membrane Permeable-Phenotype (%) [7]: 10% | Population Mitochondria Different-Phenotype (%) [7]: 81% | Population Mitotic Cells (%) [7]: 50% | Population Normal (%) [7]: 87% | Population Pyknosed Nuclei (%) [7]: 23% | Population Tubulin-Different-Phenotype (%) [7]: 79% | Total Cell Count [7]: 61 | Population Apoptotic (%) [8]: 35% | Population Fragmented Nuclei (%) [8]: 8% | Population Healthy Nuclei (%) [8]: 70% | Population Hoechst High Intensity Objects (%) [8]: 8% | Population Membrane Permeable-Phenotype (%) [8]: 24% | Population Mitochondria Different-Phenotype (%) [8]: 91% | Population Mitotic Cells (%) [8]: 64% | Population Normal (%) [8]: 91% | Population Pyknosed Nuclei (%) [8]: 20% | Population Tubulin-Different-Phenotype (%) [8]: 92% | Total Cell Count [8]: 97 | Population Apoptotic (%) [9]: 83% | Population Fragmented Nuclei (%) [9]: 29% | Population Healthy Nuclei (%) [9]: 60% | Population Hoechst High Intensity Objects (%) [9]: 20% | Population Membrane Permeable-Phenotype (%) [9]: 8% | Population Mitochondria Different-Phenotype (%) [9]: 34% | Population Mitotic Cells (%) [9]: 16% | Population Normal (%) [9]: 79% | Population Pyknosed Nuclei (%) [9]: 10% | Population Tubulin-Different-Phenotype (%) [9]: 14% | Total Cell Count [9]: 378 | Population Apoptotic (%) [10]: 63% | Population Fragmented Nuclei (%) [10]: 6% | Population Healthy Nuclei (%) [10]: 84% | Population Hoechst High Intensity Objects (%) [10]: 7% | Population Membrane Permeable-Phenotype (%) [10]: 12% | Population Mitochondria Different-Phenotype (%) [10]: 15% | Population Mitotic Cells (%) [10]: 36% | Population Normal (%) [10]: 92% | Population Pyknosed Nuclei (%) [10]: 9% | Population Tubulin-Different-Phenotype (%) [10]: 18% | Total Cell Count [10]: 153 | Population Apoptotic (%) [11]: 77% | Population Fragmented Nuclei (%) [11]: 18% | Population Healthy Nuclei (%) [11]: 54% | Population Hoechst High Intensity Objects (%) [11]: 11% | Population Membrane Permeable-Phenotype (%) [11]: 7% | Population Mitochondria Different-Phenotype (%) [11]: 55% | Population Mitotic Cells (%) [11]: 22% | Population Normal (%) [11]: 88% | Population Pyknosed Nuclei (%) [11]: 27% | Population Tubulin-Different-Phenotype (%) [11]: 62% | Total Cell Count [11]: 73 | Population Apoptotic (%) [12]: 54% | Population Fragmented Nuclei (%) [12]: 10% | Population Healthy Nuclei (%) [12]: 60% | Population Hoechst High Intensity Objects (%) [12]: 4% | Population Membrane Permeable-Phenotype (%) [12]: 36% | Population Mitochondria Different-Phenotype (%) [12]: 82% | Population Mitotic Cells (%) [12]: 45% | Population Normal (%) [12]: 95% | Population Pyknosed Nuclei (%) [12]: 29% | Population Tubulin-Different-Phenotype (%) [12]: 73% | Total Cell Count [12]: 130
